Results as given in ChEMBL document CHEMBL4689842, “EUbOPEN Chemogenomics Library wave 1” (2021).

Test system: HEK-293T
Assay: Multiplex assay against HEK293T;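 on Population Tubulin-Different-Phenotype (%): share of the cells with healthy nuclei that show this phenotype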
Assay type: toxicity, cell-based
Settings: human
Method in brief: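 Cells stained live at seeding with Hoechst33342, BioTracker Green Microtubule Cytoskeleton Dye, MitoTracker Red and Annexin V Alexa Fluor 680 were imaged on a CQ1 microscope at 37°C and 5% CO2 after compound addition. Their classification by CellPathfinder machine-learning gating ran from Hoechst high-intensity objects versus normal cells, to healthy, pyknosed or fragmented nuclei among normal cells, to mitotic or apoptotic among pyknosed cells. Tubulin, mitochondrial-mass and membrane-permeability phenotypes are per cents of healthy-nucleus cells.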

[1] = 12 h, 1 µM, compound concentration 1 uM, replicate 1
[2] = 12 h, 1 µM, compound concentration 1 uM, replicate 2
[3] = 12 h, 10 µM, compound concentration 10 uM, replicate 1
[4] = 12 h, 10 µM, compound concentration 10 uM, replicate 2
[5] = 24 h, 1 µM, compound concentration 1 uM, replicate 1
[6] = 24 h, 1 µM, compound concentration 1 uM, replicate 2
[7] = 24 h, 10 µM, compound concentration 10 uM, replicate 1
[8] = 24 h, 10 µM, compound concentration 10 uM, replicate 2
[9] = 48 h, 1 µM, compound concentration 1 uM, replicate 1
[10] = 48 h, 1 µM, compound concentration 1 uM, replicate 2
[11] = 48 h, 10 µM, compound concentration 10 uM, replicate 1
[12] = 48 h, 10 µM, compound concentration 10 uM, replicate 2

O=C(Nc1ccc(-c2ccnc(Nc3ccc(N4CCOCC4)cc3)n2)cc1)[C@@H]1CCCN1
Population Apoptotic (%) [1]: 46% | Population Fragmented Nuclei (%) [1]: 9% | Population Healthy Nuclei (%) [1]: 34% | Population Hoechst High Intensity Objects (%) [1]: 11% | Population Membrane Permeable-Phenotype (%) [1]: 2% | Population Mitochondria Different-Phenotype (%) [1]: 77% | Population Mitotic Cells (%) [1]: 53% | Population Normal (%) [1]: 88% | Population Pyknosed Nuclei (%) [1]: 56% | Population Tubulin-Different-Phenotype (%) [1]: 50% | Total Cell Count [1]: 289 | Population Apoptotic (%) [2]: 13% | Population Fragmented Nuclei (%) [2]: 2% | Population Healthy Nuclei (%) [2]: 45% | Population Hoechst High Intensity Objects (%) [2]: 4% | Population Membrane Permeable-Phenotype (%) [2]: 12% | Population Mitochondria Different-Phenotype (%) [2]: 19% | Population Mitotic Cells (%) [2]: 86% | Population Normal (%) [2]: 95% | Population Pyknosed Nuclei (%) [2]: 51% | Population Tubulin-Different-Phenotype (%) [2]: 30% | Total Cell Count [2]: 246 | Population Apoptotic (%) [3]: 54% | Population Fragmented Nuclei (%) [3]: 16% | Population Healthy Nuclei (%) [3]: 17% | Population Hoechst High Intensity Objects (%) [3]: 18% | Population Membrane Permeable-Phenotype (%) [3]: 0% | Population Mitochondria Different-Phenotype (%) [3]: 96% | Population Mitotic Cells (%) [3]: 45% | Population Normal (%) [3]: 81% | Population Pyknosed Nuclei (%) [3]: 65% | Population Tubulin-Different-Phenotype (%) [3]: 100% | Total Cell Count [3]: 232 | Population Apoptotic (%) [4]: 27% | Population Fragmented Nuclei (%) [4]: 12% | Population Healthy Nuclei (%) [4]: 15% | Population Hoechst High Intensity Objects (%) [4]: 4% | Population Membrane Permeable-Phenotype (%) [4]: 12% | Population Mitochondria Different-Phenotype (%) [4]: 62% | Population Mitotic Cells (%) [4]: 72% | Population Normal (%) [4]: 95% | Population Pyknosed Nuclei (%) [4]: 72% | Population Tubulin-Different-Phenotype (%) [4]: 91% | Total Cell Count [4]: 163 | Population Apoptotic (%) [5]: 51% | Population Fragmented Nuclei (%) [5]: 10% | Population Healthy Nuclei (%) [5]: 52% | Population Hoechst High Intensity Objects (%) [5]: 12% | Population Membrane Permeable-Phenotype (%) [5]: 1% | Population Mitochondria Different-Phenotype (%) [5]: 75% | Population Mitotic Cells (%) [5]: 48% | Population Normal (%) [5]: 87% | Population Pyknosed Nuclei (%) [5]: 36% | Population Tubulin-Different-Phenotype (%) [5]: 51% | Total Cell Count [5]: 337 | Population Apoptotic (%) [6]: 17% | Population Fragmented Nuclei (%) [6]: 3% | Population Healthy Nuclei (%) [6]: 63% | Population Hoechst High Intensity Objects (%) [6]: 3% | Population Membrane Permeable-Phenotype (%) [6]: 6% | Population Mitochondria Different-Phenotype (%) [6]: 21% | Population Mitotic Cells (%) [6]: 82% | Population Normal (%) [6]: 96% | Population Pyknosed Nuclei (%) [6]: 32% | Population Tubulin-Different-Phenotype (%) [6]: 46% | Total Cell Count [6]: 303 | Population Apoptotic (%) [7]: 57% | Population Fragmented Nuclei (%) [7]: 18% | Population Healthy Nuclei (%) [7]: 24% | Population Hoechst High Intensity Objects (%) [7]: 12% | Population Membrane Permeable-Phenotype (%) [7]: 1% | Population Mitochondria Different-Phenotype (%) [7]: 98% | Population Mitotic Cells (%) [7]: 42% | Population Normal (%) [7]: 87% | Population Pyknosed Nuclei (%) [7]: 56% | Population Tubulin-Different-Phenotype (%) [7]: 98% | Total Cell Count [7]: 242 | Population Apoptotic (%) [8]: 32% | Population Fragmented Nuclei (%) [8]: 7% | Population Healthy Nuclei (%) [8]: 38% | Population Hoechst High Intensity Objects (%) [8]: 4% | Population Membrane Permeable-Phenotype (%) [8]: 7% | Population Mitochondria Different-Phenotype (%) [8]: 56% | Population Mitotic Cells (%) [8]: 67% | Population Normal (%) [8]: 95% | Population Pyknosed Nuclei (%) [8]: 53% | Population Tubulin-Different-Phenotype (%) [8]: 88% | Total Cell Count [8]: 186 | Population Apoptotic (%) [9]: 48% | Population Fragmented Nuclei (%) [9]: 10% | Population Healthy Nuclei (%) [9]: 71% | Population Hoechst High Intensity Objects (%) [9]: 7% | Population Membrane Permeable-Phenotype (%) [9]: 3% | Population Mitochondria Different-Phenotype (%) [9]: 31% | Population Mitotic Cells (%) [9]: 51% | Population Normal (%) [9]: 92% | Population Pyknosed Nuclei (%) [9]: 17% | Population Tubulin-Different-Phenotype (%) [9]: 33% | Total Cell Count [9]: 482 | Population Apoptotic (%) [10]: 10% | Population Fragmented Nuclei (%) [10]: 4% | Population Healthy Nuclei (%) [10]: 84% | Population Hoechst High Intensity Objects (%) [10]: 3% | Population Membrane Permeable-Phenotype (%) [10]: 4% | Population Mitochondria Different-Phenotype (%) [10]: 6% | Population Mitotic Cells (%) [10]: 90% | Population Normal (%) [10]: 96% | Population Pyknosed Nuclei (%) [10]: 10% | Population Tubulin-Different-Phenotype (%) [10]: 25% | Total Cell Count [10]: 495 | Population Apoptotic (%) [11]: 49% | Population Fragmented Nuclei (%) [11]: 22% | Population Healthy Nuclei (%) [11]: 48% | Population Hoechst High Intensity Objects (%) [11]: 8% | Population Membrane Permeable-Phenotype (%) [11]: 4% | Population Mitochondria Different-Phenotype (%) [11]: 84% | Population Mitotic Cells (%) [11]: 50% | Population Normal (%) [11]: 91% | Population Pyknosed Nuclei (%) [11]: 29% | Population Tubulin-Different-Phenotype (%) [11]: 95% | Total Cell Count [11]: 271 | Population Apoptotic (%) [12]: 36% | Population Fragmented Nuclei (%) [12]: 10% | Population Healthy Nuclei (%) [12]: 60% | Population Hoechst High Intensity Objects (%) [12]: 5% | Population Membrane Permeable-Phenotype (%) [12]: 10% | Population Mitochondria Different-Phenotype (%) [12]: 38% | Population Mitotic Cells (%) [12]: 63% | Population Normal (%) [12]: 94% | Population Tubulin-Different-Phenotype (%) [12]: 81% | Total Cell Count [12]: 246
